Common to all, as to assay type: functional
Common to all, as to conditions: read-out: ED50 (the source's name)

Assay [1] has as its system SK-BR-3. The assay is described as follows: Cytotoxicity against human SK-BR-3 cells expressing HER2 and lacking ER. The method in brief: (§1)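 SRB growth-inhibition assay. Cells grown in RPMI-1640 with 25 mM HEPES, 0.25% sodium bicarbonate, 10% FBS and 100 µg/mL kanamycin. Freshly trypsinized cells seeded at 1500-7500 per well, with compound added from DMSO-diluted stock. After 3 days, attached cells fixed with cold 50% TCA, stained with 0.4% SRB, dye solubilized, A562 read. ED50 = concentration reducing growth 50%, mean of ≥3 independent determinations.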

Assay [2] has as its system MDA-MB-231. Put plainly: Cytotoxicity against human MDA-MB-231 cells lacking ER. In a few lines: as §1
For assay [3], the system named is A-431. Put plainly: Cytotoxicity against human A431 cells. In a few lines: as §1
Assay [4] relates to KB. The assay is described as follows: Cytotoxicity against human KB cells. In a few lines: as §1
Assay [5] concerns ZR-75-1. Put plainly: Cytotoxicity against human ZR-75-1 cells expressing ER. In a few lines:
as §1

Assay [6] concerns MCF7. The assay is described as follows: Cytotoxicity against human MCF7 cells expressing ER. In a few lines: as §1
In assay [7] the test system is SW-620. The assay is described as follows: Cytotoxicity against human SW620 cells. The method in brief: as §1
The test system of assay [8] is Hs-578T. The assay is described as follows: Cytotoxicity against human HS 587-T cells lacking ER. In a few lines:
as §1

≈ marks a conversion by molar mass, not a printed value.

For `Cc1cccc2c1ccc1c3occ(C)c3c(=O)oc21`, the EC50 in assay [1] was 0.18 mg/L (≈ 0.681 µM); in assay [2] it was 10 mg/L (≈ 37.8 µM); in assay [3], over 10 mg/L; in assay [4] it was over 10 mg/L; in assay [5], 0.25 mg/L (≈ 0.946 µM); in assay [6], 0.6 mg/L (≈ 2.27 µM). In addition, the EC50 is over 10 mg/L in assay [7] and 16 mg/L (≈ 60.5 µM) in assay [8].

As to `CC/C(=C(\c1ccccc1)c1ccc(OCCN(C)C)cc1)c1ccccc1` [TAMOXIFEN], the EC50 in assay [1] amounted to 5 mg/L (≈ 13.5 µM); in assay [2] it was 8.5 mg/L (≈ 22.9 µM); in assay [3] it was 7 mg/L (≈ 18.8 µM); in assay [4] it was 9 mg/L (≈ 24.2 µM); in assay [5], 3.6 mg/L (≈ 9.69 µM); in assay [6], 5 mg/L (≈ 13.5 µM). Besides, the EC50 was determined as 4 mg/L (≈ 10.8 µM) in assay [7] and 7 mg/L (≈ 18.8 µM) in assay [8].

As for `CCc1cccc2c1ccc1c3occc3c(=O)oc21`, the EC50 in assay [2] and in assay [6] was over 10 mg/L throughout.

`O=c1oc2c3ccccc3ccc2c2occc12`: the EC50 in assay [2] was 10.5 mg/L (≈ 44.4 µM); in assay [6], over 20 mg/L.

In the case of `O=c1oc2c3ccccc3c(Cl)cc2c2occc12`, the EC50 in assay [1] is over 10 mg/L; in assay [3], over 10 mg/L; in assay [4], over 10 mg/L; in assay [5] it was over 10 mg/L; in assay [6] it was 7 mg/L (≈ 25.9 µM); in assay [7], over 10 mg/L.

Consider `COc1cc2c3occc3c(=O)oc2c2ccccc12`, for which the EC50 in assay [1] amounted to 4 mg/L (≈ 15 µM); in assay [3], 9.5 mg/L (≈ 35.7 µM); in assay [4] it was 9.5 mg/L (≈ 35.7 µM); in assay [5] it was 8.5 mg/L (≈ 31.9 µM); in assay [6] it was 3.4 mg/L (≈ 12.8 µM); in assay [7], 4 mg/L (≈ 15 µM).

As to `O=c1oc2c(ccc3ccccc32)c2c1C(O)CO2` (stereo not drawn), in assay [6], the EC50 is 12.5 mg/L (≈ 49.2 µM).

In the case of `Cc1cccc2c1ccc1c3occc3c(=O)oc21`, the EC50 was 8.5 mg/L (≈ 34 µM) in assay [1]; 8.3 mg/L (≈ 33.2 µM) in assay [3]; over 10 mg/L in assay [4]; over 10 mg/L in assay [5]; 5.5 mg/L (≈ 22 µM) in assay [6]; over 10 mg/L in assay [7].

On to `Cc1coc2c1c(=O)oc1c3ccccc3ccc21`, for which the EC50 came out at 10.3 mg/L (≈ 41.2 µM) in assay [2], 4 mg/L (≈ 16 µM) in assay [5], 4 mg/L (≈ 16 µM) in assay [6] and 7.5 mg/L (≈ 30 µM) in assay [8].

With `COc1cc2c3occ(C)c3c(=O)oc2c2ccccc12`, the EC50 in assay [1] is 8.6 mg/L (≈ 30.7 µM); in assay [3], 9.5 mg/L (≈ 33.9 µM); in assay [4], over 10 mg/L; in assay [5], over 10 mg/L; in assay [6], 5 mg/L (≈ 17.8 µM); in assay [7], 9 mg/L (≈ 32.1 µM).

For the molecule `Cc1coc2c1c(=O)oc1c3ccccc3c(Cl)cc21`, the EC50 in assay [1] was 4.5 mg/L (≈ 15.8 µM); in assay [3] it was 8 mg/L (≈ 28.1 µM); in assay [4], over 10 mg/L; in assay [5] it was 8.6 mg/L (≈ 30.2 µM); in assay [6], 5 mg/L (≈ 17.6 µM); in assay [7], over 10 mg/L.

`CCc1cccc2c1ccc1c3occ(C)c3c(=O)oc21`: the EC50 in assay [1] was 0.1 mg/L (≈ 0.359 µM); in assay [2], 13.5 mg/L (≈ 48.5 µM); in assay [3], over 10 mg/L; in assay [4] it was over 10 mg/L; in assay [5], 0.18 mg/L (≈ 0.647 µM); in assay [6], 0.45 mg/L (≈ 1.62 µM). The EC50 in assay [7] was over 10 mg/L; in assay [8] it was 10 mg/L (≈ 35.9 µM).

For the origin of these results see ChEMBL document CHEMBL1146885, “Antitumor agents. 254. Synthesis and biological evaluation of novel neo-tanshinlactone analogues as potent anti-breast cancer agents” (2006).
